Measured values: ChEMBL document CHEMBL5584332, “Structure and Biosynthesis of Perochalasins A-C, Open-Chain Merocytochalasans Produced by the Marine-Derived Fungus Peroneutypa sp. M16” (J Nat Prod, 2024)

Columns and labels:
Plasmodium falciparum [1] = experiment: Antiplasmodial activity against Plasmodium falciparum 3D7; format: functional, organism-based
In short: (§1)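 In vitro asexual P. falciparum growth inhibition, reported as IC50. The strains were chloroquine-sensitive 3D7; Dd2, resistant to CQ, SDX, PYR, MQ and CYC; TM90C6B, resistant to CQ, PYR and ATO; and 3D7r_MMV848, resistant to MMV692848. A standard antimalarial served as control for each resistant strain. Values are mean ± standard deviation of two independent experiments run in triplicate.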

Plasmodium falciparum [2] = experiment: Resistance index, ratio of IC50 for drug-resistant Plasmodium falciparum Dd2 to IC50 for Plasmodium falciparum 3D7; format: functional
In short: (§2)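 Resistance index computed as IC50 against the resistant strain divided by IC50 against 3D7. IC50 values are mean ± standard deviation of two independent experiments in triplicate. Resistant strains: Dd2 (CQ, SDX, PYR, MQ, CYC), TM90C6B (CQ, PYR, ATO) and 3D7r_MMV848 (MMV692848).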

Plasmodium falciparum [3] = experiment: Resistance index, ratio of IC50 for drug-resistant Plasmodium falciparum TM90C6B to IC50 for Plasmodium falciparum 3D7; format: functional; in short: as §2
[4] = Cytotoxicity against human HepG2 cells; format: toxicity, cell-based
Plasmodium falciparum [5] = experiment: Antiplasmodial activity against drug-resistant Plasmodium falciparum TM90C6B; format: functional, organism-based; in short: as §1
[6] = Selectivity index, ratio of IC50 for human HepG2 cells to IC50 for Plasmodium falciparum 3D7; format: toxicity; details: HepG2 cells versus Plasmodium falciparum 3D7, read-out: Ratio IC50
Plasmodium falciparum [7] = experiment: Antiplasmodial activity against drug-resistant Plasmodium falciparum 3D7r_MMV848; format: functional, organism-based; in short: as §1
Plasmodium falciparum [8] = experiment: Antiplasmodial activity against drug-resistant Plasmodium falciparum Dd2; format: functional, organism-based; in short: as §1
Plasmodium falciparum [9] = experiment: Resistance index, ratio of IC50 for drug-resistant Plasmodium falciparum 3D7r_MMV848 to IC50 for Plasmodium falciparum 3D7; format: functional; in short: as §2

For `CC1=C(C)[C@H]2[C@H](Cc3ccc(O)cc3)NC(=O)[C@]23OC(=O)C/C=C(/C)C(=O)[C@@H](C)C/C=C/[C@H]3[C@@H]1O`, the IC50 (Plasmodium falciparum [1]) was 4.4 µM, the “Ratio IC50” value (Plasmodium falciparum [2]) was 1.6 and the “Ratio IC50” value (Plasmodium falciparum [3]) was 1.4. The IC50 [4] was greater than 100 µM, the IC50 (Plasmodium falciparum [5]) was 6 µM and the selectivity ratio [6] was greater than 23. For the same molecule, the IC50 (Plasmodium falciparum [7]) was 4 µM, the IC50 (Plasmodium falciparum [8]) was 7 µM and the “Ratio IC50” value (Plasmodium falciparum [9]) was 0.9.

For `CC(C)c1c(C(=O)Nc2ccccc2)c(-c2ccccc2)c(-c2ccc(F)cc2)n1CC[C@@H](O)C[C@@H](O)CC(=O)O` [ATORVASTATIN], the “Ratio IC50” value (Plasmodium falciparum [3]) was greater than 1428 and the IC50 (Plasmodium falciparum [5]) was greater than 1 µM.

With `CCc1nc(N)nc(N)c1-c1ccc(Cl)cc1` [PYRIMETHAMINE] the “Ratio IC50” value (Plasmodium falciparum [2]) was greater than 166 and the IC50 (Plasmodium falciparum [8]) was greater than 10 µM.
